Laboratory results taken from ChEMBL document CHEMBL4651341, “The discovery of a novel series of compounds with single-dose efficacy against juvenile and adult Schistosoma species” (PLoS Negl Trop Dis, 2021).
Converted amounts (≈) assume the structure as drawn.

What was measured:
[1] = Mean plasma concentration at 4h in Swiss albino male mice at […] per compound (administered orally in a mixture of 5 compounds to 3 mice) assessed by LCMS/MS.; type: ADME, organism-based; settings: mouse, po
[2] = Partition coefficient of compound between n-octanol and PBS (pH7.4); type: physicochemical; settings: octanol/water, pH 7.4
Method in brief: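 Shake-flask method using octanol and PBS pH 7.4, each pre-saturated with the other. Compound was shaken 2 h at 850 rpm, 25 °C, then the phases were separated by centrifugation and both layers diluted and analysed by LC-MS/MS. LogD = log(octanol AUC × relative dilution / buffer AUC).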

[3] = Concentration of drug in plasma at 4h following oral drug adminstration at given dose. Determined by LCMS/MS; type: ADME, organism-based; settings: CD1, mouse
Method in brief: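 Plasma sampled from the mice of the efficacy experiments, each animal sampled once: one animal per group at 1, 4 and 8 h, two per group at 24 h. Plasma prepared by acetonitrile protein precipitation and analysed by LC-MS against a 10-point calibration line spiked in blank matrix, with QCs at three or more levels.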

[4] = test system: Schistosoma mansoni; assay: Percentage of worms remaining following treatment of female CD1 mice infected with S. mansoni worms (21 day old - juvenile or 42 day old - adult) with compound by oral gavage. Worms were recovered by portal perfusion with citrate saline 8-14 days post treatment and counted. Percentages are from a mean of 5 or 6 animals.; type: functional, Mus musculus; set-up: concentration or dose not given beside the values
Method in brief: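 Female CD1 mice were infected subcutaneously with 150 cercariae and treated at day 21 (juvenile) or day 42 (adult). Single oral gavage, or two doses 12 h apart, given in 7% Tween-80/3% ethanol/water (sonicated) or in 1:19 DMSO:corn oil. Controls received vehicle only. Worm recoveries are group means, n = 5–6.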

[5] = Concentration required to kill 50% HepG2 cells as detected by MTT staining; type: toxicity, cell-based; settings: homo sapiens, read-out: TC50 (the source's name)
[6] = Mean oral bioavailability in Swiss albino male mice at […] per compound (administered in a mixture of 5 compounds to 3 mice) assessed by LCMS/MS.; note: dose 2.5 mg/kg; type: ADME, organism-based; settings: mouse, in vivo
[7] = Mean time to peak plasma concentration in Swiss albino male mice at […] per compound (administered orally in a mixture of 5 compounds to 3 mice) assessed by LCMS/MS.; type: ADME, organism-based; settings: mouse, po
[8] = Plasma protein binding determined at 10uM by LC-MS/MS.; type: ADME, cell-free
Method in brief: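 Equilibrium dialysis of plasma spiked at 10 µM (0.1% DMSO) against PBS pH 7.4, 6 h at 37 °C, duplicates. Both chambers analysed by LC-MS/MS after acetonitrile precipitation. % free = buffer/plasma area ratio; recovery also calculated.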

[9] = Mean AUC inf in Swiss albino male mice at 1 mg/kg per compound (administered iv in a mixture of 5 compounds to 3 mice) assessed by LCMS/MS.; type: ADME, organism-based; settings: male, Swiss albino, mouse, in vivo
Method in brief: (§1)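 Male Swiss albino mice (~30 g), 3 per experiment, mostly dosed as mixtures of 5 compounds iv via the lateral tail vein. Vehicle: 10% DMSO/90% 50 mM Na2HPO4 with 0.5% Tween-80. Blood sampled at 5, 15, 30 min and 1, 2, 4, 8, 24 h. Plasma stored at −20 °C and quantified by LC-MS after acetonitrile precipitation.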

[10] = Mean observed clearance in Swiss albino male mice at 1 mg/kg per compound (administered iv in a mixture of 5 compounds to 3 mice) assessed by LCMS/MS.; type: ADME, organism-based; settings: male, Swiss albino, mouse, in vivo, read-out: Clearance (converted); method in brief: as §1
[11] = Mean volume of distribution at steady state in Swiss albino male mice at 1 mg/kg per compound (administered iv in a mixture of 5 compounds to 3 mice) assessed by LCMS/MS.; type: ADME, organism-based; settings: mouse, in vivo, read-out: Volume
Method in brief: (§2)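 Male Swiss albino mice (~30 g), 3 per experiment, mostly dosed as mixtures of 5 compounds iv via the lateral tail vein. Vehicle: 10% DMSO/90% 50 mM Na2HPO4 with 0.5% Tween-80. Plasma stored at −20 °C and quantified by LC-MS after acetonitrile precipitation.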

[12] = Mean half-life in Swiss albino male mice at 1 mg/kg per compound (administered iv in a mixture of 5 compounds to 3 mice) assessed by LCMS/MS.; type: ADME, organism-based; settings: mouse, in vivo; method in brief: as §2
[13] = Mean plasma concentration at 24h in Swiss albino male mice at […] per compound (administered orally in a mixture of 5 compounds to 3 mice) assessed by LCMS/MS.; type: ADME, organism-based; settings: mouse, po
[14] = Percentage of parent compound remaining after incubation for 30 minutes with cyropreserved human hepatocytes at a concentration of 1uM compound and 1 million cells/uL, determined by LCMS/MS; type: ADME, tissue-based, Hepatocyte; settings: cryopreserved human hepatocytes, read-out: Stability
Method in brief: (§3)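 Compound was incubated at 1 µM final (2 µM working solution mixed 1:1 with hepatocyte suspension) in supplemented KHB pH 7.4. Conditions: 37 °C, 5% CO2, gentle mixing, duplicates. Reaction quenched with ice-cold acetonitrile containing standard; analysed by LC-MS/MS. % remaining = AUC at t / AUC at T0.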

[15] = Percentage of parent compound remaining after incubation for 30 minutes with cyropreserved mouse hepatocytes at a concentration of 1uM compound and […], determined by LCMS; type: ADME, tissue-based, Hepatocyte; settings: cryopreserved mouse hepatocytes, read-out: Stability; method in brief: as §3
[16] = Solubility at 25 degC of compound (diluted from DMSO) in PBS at pH 7.4 determined after 24h (1h sonication, 22h shaking, 1h sonication) by LCMS/MS; type: physicochemical
[17] = test system: Schistosoma mansoni; assay: Concentration required to kill 50% of 42 day old worms 5 days after drug treatment.; type: functional, organism-based; settings: Puerto Rican, 120 h
Method in brief: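 Adult S. mansoni were perfused from CD1 mice 6 weeks post-infection and washed. They were cultured 3 pairs per well in 1 mL DMEM with 2 mM glutamine, penicillin/streptomycin and 10% FCS […] at 37 °C, 5% CO2. Viability of individual worms was scored on day 5 (120 h).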

[18] = test system: Schistosoma mansoni; assay: Concentration required to kill 50% of 21 day old worms 5 days after drug treatment.; type: functional, organism-based; settings: Puerto Rican, 120 h
Method in brief: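 Juvenile S. mansoni (Puerto Rican strain) were perfused from CD1 mice 3 weeks post-infection and washed. They were cultured 6–8 per well in 200 µL DMEM with 2 mM glutamine, penicillin/streptomycin and 10% FCS at 37 °C, 5% CO2. Viability of individual worms was scored on day 5 after dosing (120 h).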

[19] = Plasma protein binding determined at 1uM by LC-MS/MS.; type: ADME, cell-free
[20] = Concentration required to kill 50% MRC-5 cells as detected by Alamar blue staining; type: toxicity, cell-based, MRC5; settings: homo sapiens, read-out: TC50 (the source's name)
[21] = test system: Schistosoma haematobium; assay: Concentration required to kill 50% of 84 day old worms 5 days after drug treatment.; type: functional, organism-based; settings: Egyptian, 120 h
[22] = male, Swiss albino, read-out: Bioavailability

| Structure (SMILES) | concentration at 4 h [1] [ng/mL] | Lipophilicity [2] | CC50 [5] [nM] | Tmax [7] [min] | Binding ([8]; mouse) [%] | bioavailability [6, 22] [%] | AUC(0-inf) [9] [ng·h/mL] | clearance [10] [mL/min/kg] | Vd [11] [L/kg] | half-life [12] [min] | concentration at 24 h [13] [ng/mL] | remaining at 0.5 h, 1 µM [14] [%] | Binding ([8]; human) [%] | remaining at 0.5 h, 1 µM [15] [%] | solubility kinetic at 24 h [16] [µM] | EC50 [17] [nM] | EC50 [18] [nM] | Binding ([19]; mouse) [%] | EC50 [21] [nM] | also measured |
| --- | --- | --- | --- | --- | --- | --- | --- | --- | --- | --- | --- | --- | --- | --- | --- | --- | --- | --- | --- | --- |
| Fc1ccc(-c2cn3c(-c4ccc5[nH]ncc5c4F)c(C(F)(F)F)nc3cn2)cc1C(F)(F)F | 298 | 5.29 = | 16600 |  |  |  |  |  |  |  |  |  |  |  |  |  |  |  |  | concentration at 4 h [3]: 1500 ng/mL; Efficacy [4]: 1.84% |
| Fc1ccc(-c2cn3c(-c4ccc5[nH]ncc5c4F)c(C(F)(F)F)nc3cn2)cc1C(F)(F)C(F)(F)F | 359 | 5.6 = | 11700 | 120 | 100 |  |  |  |  |  |  |  |  |  |  |  |  |  |  | bioavailability [6]: 170%; concentration at 4 h [3]: 556 ng/mL; Efficacy [4]: 1.84% |
| CC(C)c1nc2cnc(-c3cccc(C(F)(F)F)c3)cn2c1-c1ccc2[nH]ncc2c1F | 194 | 4.56 = | 15100 | 30 | 99.975 | 63.2 | 929 | 9.15 | 3.44 | 362 | 18 | 83.1 | 99.997 | 93.9 | 1.52 (≈ 0.668 µg/mL) | 30.7 | 51.7 |  |  |  |
| Oc1ccc(-c2c(C(F)(F)F)nc3cnc(-c4cccc(C(F)(F)F)c4)cn23)c(F)c1 | 43.9 | 4.84 = |  | 15 | 99.965 | 58.4 | 203 | 41.2 | 9.55 | 268 | 1.9 |  |  | 58.7 | 17.1 (≈ 7.55 µg/mL) | < 48.8 | < 443 | 100 |  |  |
| CC(C)c1nn2cnc(-c3cccc(C(F)(F)F)c3)cc2c1-c1c(F)cc(O)cc1F | 12.5 | 5.11 = | 8400 | 15 | 100 | 14.5 | 195 | 42.8 | 3.67 | 95.4 | 0.1 | 68.4 | 100 | 95.9 | 91.9 (≈ 39.8 µg/mL) | 21.9 | < 12.2 |  |  |  |
| Oc1ccc(-c2cnc3cnc(-c4cccc(C(F)(F)F)c4)cn23)c(F)c1 | 0.1 | 4.95 = |  | 15 |  |  | 49.9 | 168 | 1.33 | 10.3 | 0.1 | 31 |  | 32.9 | 2 (≈ 0.747 µg/mL) | 2320 | 2120 | 99.76 |  | Binding ([19]; human): 99.88%; CC50 [20]: > 38300 nM |
| CCc1nc2cnc(-c3cccc(C(F)(F)F)c3)cn2c1-c1ccc(O)cc1F | 4.15 | 3.76 = | 18700 | 15 | 99.87 | 7.35 | 144 | 58.2 | 2.17 | 33.6 | 0.1 |  |  | 39 | 17.5 (≈ 7.02 µg/mL) | < 140 | 85.9 |  | 151 | CC50 [20]: 17500 nM |
| COc1cc(-c2c(C(C)C)nc3cnc(-c4cccc(C(F)(F)F)c4)cn23)cc2cn[nH]c12 | 130 | 5.49 = |  | 30 | 99.95 | 84.8 | 490 | 17 | 6.81 | 446 | 10.5 |  |  | 68 | 0.643 (≈ 0.29 µg/mL) | 428 | 527 | 100 | 149 |  |
| Cc1nc2cnc(-c3ccc(F)c(C(F)(F)F)c3)cn2c1-c1c(F)cc(O)cc1F | 289 | 5.37 = | 7560 | 15 | 99.865 | 88.5 | 844 | 10.2 | 2.91 | 216 | 9.8 | 34.3 | 99.9645 | 53.6 | 1.11 (≈ 0.47 µg/mL) | 118 | 124 | 99.8779 | 41.5 |  |
